Experimental data from ChEMBL document CHEMBL1153722, “Design, synthesis, and characterization of peptide-based rab geranylgeranyl transferase inhibitors” (J Med Chem, 2009).
Peptide text beside a SMILES is read from it. * marks the point of attachment. Hydrocinnamoyl = O=C(CCc1ccccc1)*; Palmitoyl = CCCCCCCCCCCCCCCC(=O)*; Undecanoyl = CCCCCCCCCCC(=O)*; Lauroyl = CCCCCCCCCCCC(=O)*; Cbz = O=C(OCc1ccccc1)*; NHBn = c1ccc(CN*)cc1; NHOH = ON*

Species: Rattus norvegicus
Experiment: Inhibition of rat recombinant Rab geranylgeranyltransferase at 100 uM in presence of canine Rab7 and rat REP1 NBD-FPP based continuous fluorimetric assay
In short: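 Continuous fluorometric assay in 96/384-well format: 3 μM Rab7, 3 μM REP1, 9 μM NBD-FPP and 400 nM RabGGTase, with or without inhibitor. […] IC50 was calculated from three independent measurements.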

inhibition [%]	SMILES
89	O=C(CNC(=O)[C@@H]1CCCN1C(=O)c1coc(-c2ccccc2)n1)N[C@@H](Cc1ccc(O)cc1)C(=O)Nc1ccc(F)cc1F
76	COC(=O)[C@H](CCC(N)=O)NC(=O)[C@H](Cc1ccccc1)NC(=O)[C@H](CO)NC(=O)CCc1ccccc1 (Hydrocinnamoyl-Ser-Phe-Gln-OMe)
95	CC(C)C[C@H](NC(=O)[C@H](CO)NC(=O)[C@H](Cc1ccccc1)NC(=O)/C=C/c1ccc(F)cc1)C(=O)NNc1ccccc1
98	C[C@@H](NC(=O)CCc1ccccc1)C(=O)N[C@@H](Cc1ccccc1)C(=O)N[C@@H](CCC(=O)O)C(=O)NCCO
75	C[C@@H](O)[C@H](NC(=O)/C=C/c1ccccc1)C(=O)N[C@@H](Cc1ccccc1)C(=O)N[C@@H](CCC(N)=O)C(=O)NC1CCCCC1
112	O=C(CNC(=O)c1coc(-c2ccccc2)n1)NCC(=O)N[C@@H](Cc1c[nH]cn1)C(=O)Nc1ccc(F)cc1F
77	O=C(CNC(=O)c1coc(-c2ccccc2)n1)N[C@@H](Cc1cn(C(c2ccccc2)(c2ccccc2)c2ccccc2)cn1)C(=O)N[C@@H](Cc1ccccc1)C(=O)O
89	NCCCC[C@H](NC(=O)CCc1ccccc1)C(=O)N[C@@H](Cc1c[nH]cn1)C(=O)N[C@@H](CO)C(=O)O (Hydrocinnamoyl-Lys-His-Ser-OH)
38	CCCCCCCCCCCCCC(=O)OC[C@H](NC(=O)CNC(=O)[C@H](Cc1ccccc1)NC(=O)c1coc(-c2ccccc2)n1)C(=O)O
75	O=C(CNC(=O)[C@H](Cc1c[nH]cn1)NC(=O)OCc1ccccc1)N[C@@H](Cc1ccc(O)cc1)C(=O)O (Cbz-His-Gly-Tyr-OH)
75	O=C(/C=C/c1ccc(F)cc1)N[C@@H](CO)C(=O)N[C@@H](Cc1ccccc1)C(=O)N[C@@H](CO)C(=O)N1CCOCC1
101	COC(=O)NNC(=O)[C@H](CCC(=O)O)NC(=O)[C@H](NC(=O)[C@@H]1CCCN1C(=O)c1ccc([N+](=O)[O-])c(NC(C)=O)c1)C(C)C
74	O=C(CNC(=O)[C@H](Cc1cn(C(c2ccccc2)(c2ccccc2)c2ccccc2)cn1)NC(=O)c1coc(-c2ccccc2)n1)N[C@@H](Cc1c[nH]c2ccccc12)C(=O)O
70	COC(=O)[C@H](Cc1ccc(O)cc1)NC(=O)CNC(=O)[C@H](Cc1c[nH]cn1)NC(=O)OCc1ccccc1 (Cbz-His-Gly-Tyr-OMe)
113	C[C@@H](O)[C@H](NC(=O)C(Br)C(Br)c1ccccc1)C(=O)N[C@@H](Cc1ccccc1)C(=O)N[C@@H](CCC(N)=O)C(=O)Nc1cccc(Br)n1 (stereo partly drawn)
54	CCCCCCCCCCCCCC(=O)OC[C@H](NC(=O)[C@@H](NC(=O)[C@H](CCCCNC(=O)c1coc(-c2ccccc2)n1)NC(=O)c1coc(-c2ccccc2)n1)[C@H](C)O)C(=O)O
102	CON(C)C(=O)[C@H](CCC(=O)O)NC(=O)[C@H](C)NC(=O)[C@@H](NC(=O)c1ccc(-c2ccccc2)cc1)[C@@H](C)O
84	Cc1nc(C)c(C(=O)OC[C@H](NC(=O)[C@H](Cc2ccccc2)NC(=O)[C@H](CO)NC(=O)c2coc(-c3ccccc3)n2)C(=O)O)o1
86	CC[C@H](C)[C@H](NC(=O)c1ccc(-c2ccccc2)cc1)C(=O)N[C@@H](C(=O)N[C@@H](CCC(N)=O)C(=O)OCCc1scnc1C)C(C)C
100	C[C@@H](NC(=O)CCc1ccccc1)C(=O)N[C@@H](Cc1ccccc1)C(=O)N[C@@H](CCC(=O)O)C(=O)Nc1cccc(Br)n1
95	Cc1nc(C)c(C(=O)OC[C@H](NC(=O)[C@H](C)NC(=O)[C@H](COC(=O)c2oc(C)nc2C)NC(=O)c2coc(-c3ccccc3)n2)C(=O)O)o1
101	COC(=O)[C@H](CCC(=O)O)NC(=O)[C@H](C)NC(=O)[C@@H](NC(=O)c1ccc(-c2ccccc2)cc1)[C@@H](C)O
92	O=C(N[C@@H](CO)C(=O)N[C@@H](Cc1ccccc1)C(=O)N[C@@H](CO)C(=O)O)C(Br)C(Br)c1ccc(F)cc1 (stereo partly drawn)
93	O=C(N[C@@H](CO)C1=N[C@H](C(=O)O)CO1)c1coc(-c2ccccc2)n1
78	C[C@@H](O)[C@H](NC(=O)/C=C/c1ccccc1)C(=O)N[C@@H](Cc1ccccc1)C(=O)N[C@@H](CCC(N)=O)C(N)=O
106	O=C(N[C@@H](Cc1ccc(O)cc1)C(=O)N[C@@H](Cc1ccc(O)cc1)C(=O)N[C@@H](Cc1ccc(O)cc1)C(=O)O)c1ccc(F)cc1F
108	C=CCCCCCCCCCOC(=O)[C@H](CC(C)C)NC(=O)[C@H](COC(C)(C)C)NC(=O)[C@H](Cc1ccccc1)NC(=O)CCc1ccccc1
80	CON(C)C(=O)[C@H](CCC(N)=O)NC(=O)[C@H](Cc1ccccc1)NC(=O)[C@@H](NC(=O)/C=C/c1ccccc1)[C@@H](C)O
96	NCCCC[C@H](NC(=O)CCc1ccccc1)C(=O)N[C@@H](Cc1c[nH]cn1)C(=O)N[C@@H](CO)C(=O)Nc1ccc(F)cc1F

The next lines start with the molecule.

SMILES	inhibition [%]
O=C(CCc1ccc(F)cc1)N[C@@H](Cc1ccc(O)cc1)C(=O)NCC(=O)N[C@@H](Cc1ccc(O)cc1)C(=O)NCc1ccccc1	127
O=C(CCc1ccc(F)cc1)N[C@@H](Cc1ccc(O)cc1)C(=O)NCC(=O)N[C@@H](Cc1ccc(O)cc1)C(=O)OCCCl	50
CCCCOC(=O)[C@H](Cc1ccc(O)cc1)NC(=O)CNC(=O)[C@H](Cc1ccc(O)cc1)NC(=O)c1ccc(F)cc1	76
C=CCCCCCCCCCOC(=O)[C@H](CO)NC(=O)[C@H](Cc1ccccc1)NC(=O)[C@H](CO)NC(=O)CCc1ccccc1	84
CCCCCCCCCCCOc1ccc(C(=O)N[C@@H](Cc2ccc(O)cc2)C(=O)N[C@@H](Cc2ccc(O)cc2)C(=O)N[C@@H](Cc2ccc(O)cc2)C(N)=O)cc1	103
CCCCCCCCCCCCCCCCNC(=O)[C@H](Cc1ccc(O)cc1)NC(=O)CNC(=O)[C@H](Cc1ccc(O)cc1)NC(=O)c1ccc(F)cc1	89
CCCCCCCCCCCC(=O)N[C@@H](Cc1c[nH]cn1)C(=O)N[C@@H](Cc1ccccc1)C(=O)N[C@@H](Cc1ccc(O)cc1)C(=O)NO (Lauroyl-His-Phe-Tyr-{NHOH})	89
O=C(N[C@@H](Cc1ccc(O)cc1)C(=O)N[C@@H](Cc1ccc(O)cc1)C(=O)N[C@@H](Cc1ccc(O)cc1)C(=O)Nc1nccs1)c1ccc(F)cc1F	78
O=C(/C=C/c1ccc(F)cc1)N[C@@H](CO)C(=O)N[C@@H](Cc1ccccc1)C(=O)N[C@@H](CO)C(=O)Nc1ccc(F)c(Cl)c1	89
COc1ccc(C[C@@H](C(=O)N(C)[C@@H](Cc2ccccc2)C(=O)O)N(C)C(=O)[C@@H](Cc2ccc(O)cc2)NC(=O)CCc2ccccc2)cc1	46
CCCCCCCCCCCOc1ccc(C(=O)N[C@@H](Cc2ccc(O)cc2)C(=O)N[C@@H](Cc2ccc(O)cc2)C(=O)N[C@@H](Cc2ccc(O)cc2)C(=O)OC)cc1	102
CCCCCCCCCCCC(=O)N[C@@H](Cc1c[nH]cn1)C(=O)N[C@@H](Cc1c[nH]cn1)C(=O)N[C@@H](CO)C(=O)Nc1ccccc1N	88
CCCCCCCCCCCOc1ccc(C(=O)N[C@@H](Cc2ccc(O)cc2)C(=O)N[C@@H](Cc2ccc(O)cc2)C(=O)N[C@@H](Cc2ccc(O)cc2)C(=O)NCc2ccc(F)cc2F)cc1	99
COC(=O)[C@H](Cc1cn(C(c2ccccc2)(c2ccccc2)c2ccccc2)cn1)NC(=O)[C@H](Cc1ccccc1)NC(=O)CNC(=O)c1csc(-c2cccs2)n1	69
CCCCCCCCCCCOc1ccc(C(=O)N[C@@H](Cc2c[nH]cn2)C(=O)N[C@@H](Cc2ccc(O)cc2)C(=O)N[C@@H](Cc2ccccc2)C(N)=O)cc1	81
CCCCCCCCCCCOc1ccc(C(=O)N[C@@H](Cc2c[nH]cn2)C(=O)N[C@@H](Cc2ccc(O)cc2)C(=O)N[C@@H](Cc2ccccc2)C(=O)NCCCCN)cc1	127
O=C(CNC(=O)c1csc(-c2ccccc2)n1)N[C@@H](Cc1ccccc1)C(=O)N[C@@H](Cc1cn(C(c2ccccc2)(c2ccccc2)c2ccccc2)cn1)C(=O)O	71
CCCCCCCCCCCC(=O)N[C@@H](Cc1c[nH]cn1)C(=O)N[C@@H](Cc1c[nH]cn1)C(=O)N[C@@H](CO)C(=O)NCC(O)CO (stereo partly drawn)	63
O=C(CNC(=O)[C@H](Cc1ccc(O)cc1)NC(=O)c1ccc(F)cc1)N[C@@H](Cc1ccc(O)cc1)C(=O)Nc1ccc(F)cc1F	98
CCCCOC(=O)[C@H](Cc1ccc(O)cc1)NC(=O)CNC(=O)[C@H](Cc1ccc(O)cc1)NC(=O)CCc1ccc(F)cc1	47
NC(=O)CC[C@H](NC(=O)[C@H](Cc1ccccc1)NC(=O)CNC(=O)CCc1ccccc1)C(=O)NCc1ccccc1 (Hydrocinnamoyl-Gly-Phe-Gln-NHBn)	85
CCCCCCCCCCCOc1ccc(C(=O)N[C@@H](Cc2ccc(O)cc2)C(=O)N[C@@H](Cc2ccc(O)cc2)C(=O)N[C@@H](Cc2ccc(O)cc2)C(=O)OCCCl)cc1	107
CCCCCCCCCCCOc1ccc(C(=O)N[C@@H](Cc2ccc(O)cc2)C(=O)N[C@@H](Cc2ccc(O)cc2)C(=O)N[C@@H](Cc2ccc(O)cc2)C(=O)N(C)CCc2ccccn2)cc1	86
CCCCCCCCCCC(=O)N[C@@H](Cc1c[nH]cn1)C(=O)N[C@@H](Cc1ccccc1)C(=O)N[C@@H](Cc1ccc(O)cc1)C(=O)NO (Undecanoyl-His-Phe-Tyr-{NHOH})	89
CCCCCCCCCCCOc1ccc(C(=O)N[C@@H](Cc2ccc(O)cc2)C(=O)N[C@@H](Cc2ccc(O)cc2)C(=O)N[C@@H](Cc2ccc(O)cc2)C(=O)Nc2ccc(F)cc2F)cc1	101
CCCCCCCCCCCCCCCC(=O)N[C@@H](Cc1ccc(O)cc1)C(=O)N[C@@H](Cc1ccc(O)cc1)C(=O)N[C@@H](Cc1ccc(O)cc1)C(=O)OC (Palmitoyl-Tyr-Tyr-Tyr-OMe)	49
CCCCCCCCCCC(=O)N[C@@H](Cc1ccc(O)cc1)C(=O)N[C@@H](Cc1c[nH]cn1)C(=O)N[C@@H](Cc1c[nH]cn1)C(=O)NO (Undecanoyl-Tyr-His-His-{NHOH})	84
CCC/C=C\c1ccccc1/C=C/C(=O)N[C@H](Cc1ccc(O)cc1)C(=O)N(C)[C@@H](Cc1ccc(OC)cc1)C(=O)N(C)[C@@H](Cc1ccccc1)C(=O)OCc1cnc(C)s1	97
O=C(CNC(=O)[C@H](Cc1ccc(O)cc1)NC(=O)c1ccc(F)cc1)N[C@@H](Cc1ccc(O)cc1)C(=O)O	90
